Data as given in ChEMBL document CHEMBL1811780, “Could LogP be a principal determinant of biological activity in 18-crown-6 ethers? Synthesis of biologically active adamantane-substituted diaza-crowns” (Eur J Med Chem, 2011).
The source made the active and inactive calls. The rule behind the calls is not given here.

Experiments:
NCI-H460 = assay: Antiproliferative activity against human H460 cells after 72 hrs by MTT assay; type: functional; conditions: NCI-H460, 72 h
Procedure, shortened: (§1)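 Adherent monolayers grown in DMEM with 10% FBS, 2 mM L-glutamine, penicillin and streptomycin at 37 °C, 5% CO2. Cells seeded on day 0, then given five 10-fold dilutions (10^-8 to 10^-4 mol/L), DMSO at most 0.25%, for 72 h. MTT read at 570 nm. GI50 from linear regression of percentage growth around 50%. Quadruplicate points; mean of three experiments.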

SW-620 [1] = assay: Antiproliferative activity against human SW620 cells after 72 hrs by MTT assay; type: functional; conditions: SW-620, 72 h; procedure, shortened: as §1
MCF7 = assay: Antiproliferative activity against human MCF7 cells after 72 hrs by MTT assay; type: functional; conditions: MCF7, 72 h; procedure, shortened: as §1
HCT-116 = assay: Antiproliferative activity against human HCT116 cells after 72 hrs by MTT assay; type: functional; conditions: HCT-116, 72 h; procedure, shortened: as §1
MOLT-4 = assay: Antiproliferative activity against human MOLT4 cells after 72 hrs by MTT assay; type: functional; conditions: MOLT-4, 72 h
Procedure, shortened: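 MOLT-4 grown in suspension in RPMI with 10% FBS, 2 mM L-glutamine, penicillin and streptomycin at 37 °C, 5% CO2. Treated with five 10-fold dilutions (10^-8 to 10^-4 mol/L), DMSO at most 0.25%, for 72 h. MTT read at 570 nm. GI50 by linear regression of percentage growth around 50%. Quadruplicate points; mean of three experiments.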

SW-620 [2] = assay: Cell cycle arrest in human SW620 cells assessed as G1 phase delay at 5 uM after 24 to 48 hrs using propidium iodide staining by flow cytometry; type: functional, cell-based
Procedure, shortened: (§2)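 2×10^5 SW 620 cells per well were treated 24 h after seeding, for 24 or 48 h. Attached and floating cells were pooled, fixed in 70% ethanol, then stained with 1 µg/ml PI plus RNase A. 20000 events were acquired by flow cytometry. Phase percentages came from DNA histograms; subG1 is given as a percentage of all counts.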

SW-620 [3] = assay: Cell cycle arrest in human SW620 cells assessed as G1 phase delay at 10 uM after 24 to 48 hrs using propidium iodide staining by flow cytometry; type: functional, cell-based; procedure, shortened: as §2
SW-620 [4] = assay: Cell cycle arrest in human SW620 cells assessed as S phase reduction at 5 uM after 24 to 48 hrs using propidium iodide staining by flow cytometry; type: functional, cell-based; procedure, shortened: as §2
SW-620 [5] = assay: Cell cycle arrest in human SW620 cells assessed as S phase reduction at 10 uM after 24 to 48 hrs using propidium iodide staining by flow cytometry; type: functional, cell-based; procedure, shortened: as §2
SW-620 [6] = assay: Cell cycle arrest in human SW620 cells assessed as accumulation in subG1 phase at 10 uM after 24 to 48 hrs using propidium iodide staining by flow cytometry; type: functional, cell-based; procedure, shortened: as §2
Escherichia coli [7] = assay: Antibacterial activity against Escherichia coli assessed as growth inhibition at 10^-4 M after 105 mins; type: functional; conditions: 1.75 h, read-out: GI
Procedure, shortened: (§3)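 E. coli grown in LB at 37 °C with shaking to OD600 ≈0.1. Culture split into untreated control and four treated aliquots at 10^-4, 10^-5, 10^-6 and 10^-7 M. Grown 105 min (about three mass doublings) at 37 °C. Dilutions in phosphate buffer plated on LB, incubated overnight at 37 °C, CFU counted. % growth inhibition and GI50 derived as for tumour cells. Quadruplicate, at least two experiments.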

Escherichia coli [8] = assay: Antibacterial activity against Escherichia coli after 105 mins; type: functional; conditions: 1.75 h; procedure, shortened: as §3
Bacillus subtilis = assay: Antibacterial activity against Bacillus subtilis after 70 mins; type: functional, organism-based
MIA PaCa-2 = assay: Antiproliferative activity against human MIAPaCa2 cells after 72 hrs by MTT assay; type: functional; conditions: MIA PaCa-2, 72 h; procedure, shortened: as §1
HeLa = assay: Antiproliferative activity against human HeLa cells after 72 hrs by MTT assay; type: functional; procedure, shortened: as §1
SW-620 [9] = assay: Induction of apoptosis in human SW620 cells assessed as viable cells at 5 uM after 48 hrs using annexin-V/conjugated 7-AAD double staining by flow cytometry (reference value: 95.95%); type: functional; conditions: SW-620, 48 h, read-out: Activity
SW-620 [10] = assay: Induction of apoptosis in human SW620 cells assessed as early apoptotic cells at 5 uM after 48 hrs using annexin-V/conjugated 7-AAD double staining by flow cytometry (reference value: 2.58%); type: functional
SW-620 [11] = assay: Induction of apoptosis in human SW620 cells assessed as late apoptotic cells at 5 uM after 48 hrs using annexin-V/conjugated 7-AAD double staining by flow cytometry (reference value: 1.33%); type: functional
SW-620 [12] = assay: Induction of apoptosis in human SW620 cells assessed as necrotic cells at 5 uM after 48 hrs using annexin-V/conjugated 7-AAD double staining by flow cytometry (reference value: 0.14%); type: functional
SW-620 [13] = assay: Induction of apoptosis in human SW620 cells assessed as viable cells at 10 uM after 48 hrs using annexin-V/conjugated 7-AAD double staining by flow cytometry (reference value: 95.95%); type: functional; conditions: SW-620, 48 h, read-out: Activity
SW-620 [14] = assay: Induction of apoptosis in human SW620 cells assessed as early apoptotic cells at 10 uM after 48 hrs using annexin-V/conjugated 7-AAD double staining by flow cytometry (reference value: 2.58%); type: functional
SW-620 [15] = assay: Induction of apoptosis in human SW620 cells assessed as late apoptotic cells at 10 uM after 48 hrs using annexin-V/conjugated 7-AAD double staining by flow cytometry (reference value: 1.33%); type: functional
SW-620 [16] = assay: Induction of apoptosis in human SW620 cells assessed as necrotic cells at 10 uM after 48 hrs using annexin-V/conjugated 7-AAD double staining by flow cytometry (reference value: 0.14%); type: functional

| Structure (SMILES) | GI50 (NCI-H460) [µM] | GI50 (SW-620 [1]) [µM] | GI50 (MCF7) [µM] | inhibition of growth at 100 µM (Escherichia coli [7]) [%] | IC50 (Bacillus subtilis) [µM] | GI50 (MIA PaCa-2) [µM] | GI50 (HeLa) [µM] | other results |
| --- | --- | --- | --- | --- | --- | --- | --- | --- |
| C(CN1CCOCCOCCN(CCCC23CC4CC(CC(C4)C2)C3)CCOCCOCC1)CC12CC3CC(CC(C3)C1)C2 | 1 | 1 | 2 | 26 | 17 | – | – | GI50 (HCT-116): 0.4 µM; GI50 (MOLT-4): 1 µM; Activity (SW-620 [2]): Active; Activity (SW-620 [3]): Active; Activity (SW-620 [4]): Active; Activity (SW-620 [5]): Active; Activity (SW-620 [6]): Active; GI50 (Escherichia coli [8]): 1000 µM |
| C1COCCN(CC23CC4CC(CC(C4)C2)C3)CCOCCOCCN(CC23CC4CC(CC(C4)C2)C3)CCO1 | 18 | 19 | 21 | < 15 | 25.1 | – | – | – |
| C1COCCOCCOCCOCCOCCN1 | > 100 | > 100 | > 100 | – | 1580 | – | – | – |
| O=C(N1CCOCCOCCN(C(=O)C23CC4CC(CC(C4)C2)C3)CCOCCOCC1)C12CC3CC(CC(C3)C1)C2 | 12 | 21 | 9 | < 15 | 75.9 | – | – | – |
| O=C(CC12CC3CC(CC(C3)C1)C2)N1CCOCCOCCN(C(=O)CC23CC4CC(CC(C4)C2)C3)CCOCCOCC1 | 14 | 12 | 5 | < 15 | 45.7 | – | – | GI50 (HCT-116): 6 µM; GI50 (MOLT-4): 6 µM |
| O=C(NCC(=O)N1CCOCCOCCN(C(=O)CNC(=O)OCc2ccccc2)CCOCCOCC1)OCc1ccccc1 | – | – | – | – | 1580 | – | – | – |
| CC(C)(C)C1CCC2OCCOCCOC3CC(C(C)(C)C)CCC3OCCOCCOC2C1 (stereo not given) | – | – | – | < 15 | 1.32 | – | – | – |
| COC(=O)[C@@H](NC(=O)CN1CCOCCOCCN(CC(=O)N[C@@H](C(=O)OC)c2ccccc2)CCOCCOCC1)c1ccccc1 | – | – | – | < 15 | 380 | – | – | – |
| O=C(CCC12CC3CC(CC(C3)C1)C2)N1CCOCCOCCN(C(=O)CCC23CC4CC(CC(C4)C2)C3)CCOCCOCC1 | 11 | 19 | 2 | < 15 | 129 | – | – | GI50 (HCT-116): 6 µM; GI50 (MOLT-4): 3 µM |
| C(CN1CCOCCOCCOCCOCCOCC1)CC12CC3CC(CC(C3)C1)C2 | 15 | 9 | 6 | – | – | 11 | 14 | – |
| C1COCCOCCN(CCC23CC4CC(CC(C4)C2)C3)CCOCCOCCO1 | 15 | 9 | 8 | – | 25.1 | 12 | 16 | – |
| c1ccc(CN2CCOCCOCCOCCOCCOCC2)cc1 | > 100 | > 100 | > 100 | – | 1580 | – | – | – |
| O=C(CC12CC3CC(CC(C3)C1)C2)N1CCOCCOCCOCCOCCOCC1 | > 100 | > 100 | > 100 | < 15 | – | > 100 | > 100 | – |
| CC(C)(C)c1cc2c(c(C(C)(C)C)c1)OCCOCCOc1c(cc(C(C)(C)C)cc1C(C)(C)C)OCCOCCO2 | – | – | – | < 15 | 1580 | – | – | – |
| c1ccc2c(c1)OCCOCCOc1ccccc1OCCOCCO2 | – | – | – | < 15 | 380 | – | – | – |
| C1COCCOCC23CC4CC(C2)CC(COCCOCCO1)(C4)O3 | > 100 | > 100 | > 100 | – | 1580 | > 100 | > 100 | – |
| C1COCCN(CCC23CC4CC(CC(C4)C2)C3)CCOCCOCCN(CCC23CC4CC(CC(C4)C2)C3)CCO1 | 4 | 2.6 | 4 | < 15 | 251 | 1.7 | 2.3 | Activity (SW-620 [2]): Active; Activity (SW-620 [3]): Active; Activity (SW-620 [4]): Active; Activity (SW-620 [5]): Active; Activity (SW-620 [6]): Active; viability at 5 µM (SW-620 [9]): 90%; Activity (SW-620 [10]): 7.46%; Activity (SW-620 [11]): 2.34%; Activity (SW-620 [12]): 0.17%; viability at 10 µM (SW-620 [13]): 76%; Activity (SW-620 [14]): 13.72%; Activity (SW-620 [15]): 9.46%; Activity (SW-620 [16]): 0.87% |
| C1COCCOCCNCCOCCOCCN1 | > 100 | > 100 | > 100 | – | 1580 | > 100 | > 100 | GI50 (HCT-116): > 100 µM; GI50 (MOLT-4): > 100 µM |
| CC(C)(C)c1ccc2c(c1)OCCOCCOc1cc(C(C)(C)C)ccc1OCCOCCO2 | – | – | – | < 15 | 2 | – | – | – |
| c1ccc(CN2CCOCCOCCN(Cc3ccccc3)CCOCCOCC2)cc1 | – | – | – | < 15 | 380 | – | – | – |
| C1CCC2OCCOCCOC3CCCCC3OCCOCCOC2C1 (stereo not given) [ICOSAHYDRODIBENZO[B,K][1,4,7,10,13,16]HEXAOXACYCLOOCTADECINE] | – | – | – | < 15 | 166 | – | – | – |
| C1COCC23CC4CC(C2)CC(COCCOCC25CC6CC(CC(CO1)(C6)O2)C5)(C4)O3 | 4 | 3 | 13 | < 15 | 1580 | 2 | 17 | – |
| O=C(CCC12CC3CC(CC(C3)C1)C2)N1CCOCCOCCOCCOCCOCC1 | 72 | 13 | 17 | < 15 | 1580 | 30 | 28 | – |
